Reference: ChEMBL document CHEMBL1140227, “Histone deacetylase inhibitors through click chemistry” (J Med Chem, 2008)

Columns and labels:
Type in all cases: functional
HT-29 = assay: Growth inhibition of human HT-29 cells at 10 uM relative to control; conditions: values are per cent of control
In short: (§1)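 Single-dose preliminary screen in the NCI human cancer cell line panel, run by the NIH. Percent inhibition of cell line growth was calculated by comparison with untreated samples.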

NCI-H522 = assay: Growth inhibition of human NCI-H522 cells at 10 uM relative to control; conditions: values are per cent of control; in short: as §1
cells [1] = conditions: Homo sapiens, Cancer cell lines
HCT-116 = assay: Growth inhibition of human HCT116 cells at 10 uM relative to control; conditions: values are per cent of control; in short: as §1
UACC-62 = assay: Growth inhibition of human UACC62 cells at 10 uM relative to control; conditions: values are per cent of control
In short: (§2)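 Single-dose NCI human tumour cell line screen, run by the NIH. Percent inhibition of cell line growth was calculated by comparison with untreated samples.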

cells [2] = conditions: Homo sapiens, Cancer cell lines; remark: listed apart in the source
UO-31 = assay: Growth inhibition of human UO31 cells at 10 uM relative to control; conditions: values are per cent of control; in short: as §2
CAKI-1 = assay: Growth inhibition of human Caki1 cells at 10 uM relative to control; conditions: values are per cent of control; in short: as §1
K562 = assay: Growth inhibition of human K562 cells at 10 uM relative to control; conditions: values are per cent of control; in short: as §1
NCI-H226 = assay: Growth inhibition of human NCI-H226 cells at 10 uM relative to control; conditions: values are per cent of control; in short: as §1
DU-145 = assay: Growth inhibition of human DU145 cells at 10 uM relative to control; conditions: values are per cent of control; in short: as §1
HOP-62 = assay: Growth inhibition of human HOP62 cells at 10 uM relative to control; conditions: values are per cent of control; in short: as §1
SK-MEL-2 = assay: Growth inhibition of human SK-MEL-2 cells at 10 uM relative to control; conditions: values are per cent of control; in short: as §1
MOLT-4 = assay: Growth inhibition of human MOLT4 cells at 10 uM relative to control; conditions: values are per cent of control; in short: as §1
SK-MEL-28 = assay: Growth inhibition of human SK-MEL-28 cells at 10 uM relative to control; conditions: values are per cent of control; in short: as §1
[3] = Growth inhibition of human RPMI8266 cells at 10 uM relative to control; conditions: values are per cent of control; in short: as §1
SK-OV-3 = assay: Growth inhibition of human SKOV3 cells at 10 uM relative to control; conditions: values are per cent of control; in short: as §1
U-251 = assay: Growth inhibition of human U251 cells at 10 uM relative to control; conditions: values are per cent of control; in short: as §2
ACHN = assay: Growth inhibition of human ACHN cells at 10 uM relative to control; conditions: values are per cent of control; in short: as §1
NCI-H23 = assay: Growth inhibition of human NCI-H23 cells at 10 uM relative to control; conditions: values are per cent of control; in short: as §1
NCI-H460 = assay: Growth inhibition of human NCI-H460 cells at 10 uM relative to control; conditions: values are per cent of control; in short: as §1
MCF7 = assay: Growth inhibition of human MCF7 cells at 10 uM relative to control; conditions: values are per cent of control; in short: as §1
EKVX = assay: Growth inhibition of human EKVX cells at 10 uM relative to control; conditions: values are per cent of control; in short: as §1
SF-268 = assay: Growth inhibition of human SF268 cells at 10 uM relative to control; conditions: values are per cent of control; in short: as §1
Melanoma cell = assay: cells; conditions: Homo sapiens
M14 = assay: Growth inhibition of human M14 cells at 10 uM relative to control; conditions: values are per cent of control; in short: as §1
[4] = Growth inhibition of human Hs 578T cells at 10 uM relative to control; conditions: values are per cent of control; in short: as §1
PC-3 = assay: Growth inhibition of human PC3 cells at 10 uM relative to control; conditions: values are per cent of control; in short: as §1
OVCAR-3 = assay: Growth inhibition of human OVCAR-3 cells at 10 uM relative to control; conditions: values are per cent of control; in short: as §1
CCRF-CEM = assay: Growth inhibition of human CCRF-CEM cells at 10 uM relative to control; conditions: values are per cent of control; in short: as §1
SNB-75 = assay: Growth inhibition of human SNB75 cells at 10 uM relative to control; conditions: values are per cent of control; in short: as §2
SF-539 = assay: Growth inhibition of human SF539 cells at 10 uM relative to control; conditions: values are per cent of control; in short: as §1
SF-295 = assay: Growth inhibition of human SF295 cells at 10 uM relative to control; conditions: values are per cent of control; in short: as §1
T47D = assay: Growth inhibition of human T47D cells at 10 uM relative to control; conditions: values are per cent of control; in short: as §2
NCI/ADR-RES = assay: Growth inhibition of human NCI/ADR-RES cells at 10 uM relative to control; conditions: values are per cent of control; in short: as §1
cells [5] = conditions: Homo sapiens, Cancer cell lines; remark: listed apart in the source
Malme-3M = assay: Growth inhibition of human MALME-3M cells at 10 uM relative to control; conditions: values are per cent of control; in short: as §1
HL-60(TB) = assay: Growth inhibition of human HL-60(TB) cells at 10 uM relative to control; conditions: read-out: INH
In short: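 Single-dose cell line screen run by the NCI (NIH) in its human cancer cell line panel, which includes the leukemia line HL-60(TB). Percent growth inhibition was calculated by comparison with untreated samples.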

KM12 = assay: Growth inhibition of human KM12 cells at 10 uM relative to control; conditions: values are per cent of control; in short: as §1
NCI-H322M = assay: Growth inhibition of human NCI-H322M cells at 10 uM relative to control; conditions: values are per cent of control; in short: as §1
OVCAR-4 = assay: Growth inhibition of human OVCAR4 cells at 10 uM relative to control; conditions: values are per cent of control; in short: as §1
HCT-15 = assay: Growth inhibition of human HCT15 cells at 10 uM relative to control; conditions: values are per cent of control; in short: as §1
Leukemia cell = assay: cells; conditions: Homo sapiens
SN12C = assay: Growth inhibition of human SN12C cells at 10 uM relative to control; conditions: values are per cent of control; in short: as §1
HCC 2998 = assay: Growth inhibition of human HCC2998 cells at 10 uM relative to control; conditions: values are per cent of control; in short: as §1
BT-549 = assay: Growth inhibition of human BT549 cells at 10 uM relative to control; conditions: values are per cent of control; in short: as §1
MDA-MB-231 = assay: Growth inhibition of human MDA-MB-231 cells at 10 uM relative to control; conditions: values are per cent of control; in short: as §1
SK-MEL-5 = assay: Growth inhibition of human SK-MEL-5 cells at 10 uM relative to control; conditions: values are per cent of control; in short: as §1
cells [6] = conditions: Homo sapiens, Cancer cell lines; remark: listed apart in the source
OVCAR-5 = assay: Growth inhibition of human OVCAR5 cells at 10 uM relative to control; conditions: values are per cent of control; in short: as §1
cells [7] = conditions: Homo sapiens, Cancer cell lines; remark: listed apart in the source
IGROV-1 = assay: Growth inhibition of human IGROV1 cells at 10 uM relative to control; conditions: values are per cent of control; in short: as §1
MDA-MB-468 = assay: Growth inhibition of human MDA-MB-468 cells at 10 uM relative to control; conditions: values are per cent of control; in short: as §1
A549 = assay: Growth inhibition of human A549 cells at 10 uM relative to control; conditions: values are per cent of control; in short: as §1
786-0 = assay: Growth inhibition of human 786-0 cells at 10 uM relative to control; conditions: values are per cent of control; in short: as §1
COLO 205 = assay: Growth inhibition of human COLO205 cells at 10 uM relative to control; conditions: values are per cent of control; in short: as §1
UACC-257 = assay: Growth inhibition of human UACC257 cells at 10 uM relative to control; conditions: values are per cent of control; in short: as §2
TK-10 = assay: Growth inhibition of human TK10 cells at 10 uM relative to control; conditions: values are per cent of control; in short: as §2
SNB-19 = assay: Growth inhibition of human SNB19 cells at 10 uM relative to control; conditions: values are per cent of control; in short: as §1
MDA-MB-435 = assay: Growth inhibition of human MDA-MB-435 cells at 10 uM relative to control; conditions: values are per cent of control; in short: as §1
OVCAR-8 = assay: Growth inhibition of human OVCAR8 cells at 10 uM relative to control; conditions: values are per cent of control; in short: as §1
LOX IMVI = assay: Growth inhibition of human LOXIMVI cells at 10 uM relative to control; conditions: values are per cent of control; in short: as §1

O=C(/C=C/c1cn(CC(=O)c2ccccc2)nn1)NO showed a growth, % of control at 10 µM (HT-29) of 60%, a growth, % of control at 10 µM (NCI-H522) of 31.1% and a growth percent at 10 µM (cells [1]) of 65%. The growth, % of control at 10 µM (HCT-116) was 30.7%, the growth, % of control at 10 µM (UACC-62) was 61.2% and the inhibition at 10 µM (cells [2]) was 65%. It also gave a growth, % of control at 10 µM (UO-31) of 45.3%, a growth, % of control at 10 µM (CAKI-1) of 63.9% and a growth, % of control at 10 µM (K562) of 72.3%. It also gave a growth, % of control at 10 µM (NCI-H226) of 89.4%, a growth, % of control at 10 µM (DU-145) of 75.2% and a growth, % of control at 10 µM (HOP-62) of 30.1%. The growth, % of control at 10 µM (SK-MEL-2) was 61.7%, the growth, % of control at 10 µM (MOLT-4) was 83% and the growth, % of control at 10 µM (SK-MEL-28) was 82.2%. The growth, % of control at 10 µM [3] was 55.6%, the growth, % of control at 10 µM (SK-OV-3) was 81.9% and the growth, % of control at 10 µM (U-251) was 76%. The growth, % of control at 10 µM (ACHN) was 82.5%, the growth, % of control at 10 µM (NCI-H23) was 69.2% and the growth, % of control at 10 µM (NCI-H460) was 62.5%. For the same compound, the growth, % of control at 10 µM (MCF7) was 77.8%, the growth, % of control at 10 µM (EKVX) was 54.6% and the growth, % of control at 10 µM (SF-268) was 71.9%. It also gave an inhibition at 10 µM (Melanoma cell) of 60%, a growth, % of control at 10 µM (M14) of 49.5% and a growth, % of control at 10 µM [4] of 211%. It also gave a growth, % of control at 10 µM (PC-3) of 57.8%, a growth, % of control at 10 µM (OVCAR-3) of 57.7% and a growth, % of control at 10 µM (CCRF-CEM) of 48.6%. It also gave a growth, % of control at 10 µM (SNB-75) of 53.9%, a growth, % of control at 10 µM (SF-539) of 86.4% and a growth, % of control at 10 µM (SF-295) of 15.3%. It also gave a growth, % of control at 10 µM (T47D) of 64.7%, a growth, % of control at 10 µM (NCI/ADR-RES) of 14.8% and an inhibition at 10 µM (cells [5]) of 53%. The growth, % of control at 10 µM (Malme-3M) was 6.42%, the growth, % of control at 10 µM (HL-60(TB)) was 258% and the growth, % of control at 10 µM (KM12) was 78%. The growth, % of control at 10 µM (NCI-H322M) was 41.3%, the growth, % of control at 10 µM (OVCAR-4) was 77.8% and the growth, % of control at 10 µM (HCT-15) was 117%. For the same compound, the inhibition at 10 µM (Leukemia cell) was 104%, the growth, % of control at 10 µM (SN12C) was 86.2% and the growth, % of control at 10 µM (HCC 2998) was 71.1%. For the same compound, the growth, % of control at 10 µM (BT-549) was 72.1%, the growth, % of control at 10 µM (MDA-MB-231) was 96.9% and the growth, % of control at 10 µM (SK-MEL-5) was 92.9%. For the same compound, the inhibition at 10 µM (cells [6]) was 67%, the growth, % of control at 10 µM (OVCAR-5) was 65% and the growth percent at 10 µM (cells [7]) was 78%. It also gave a growth, % of control at 10 µM (IGROV-1) of 64.2%, a growth, % of control at 10 µM (MDA-MB-468) of 64.6% and a growth, % of control at 10 µM (A549) of 54.1%. For the same compound, the growth, % of control at 10 µM (786-0) was 39.9%, the growth, % of control at 10 µM (COLO 205) was 105% and the growth, % of control at 10 µM (UACC-257) was 43.9%. For the same compound, the growth, % of control at 10 µM (TK-10) was 46.7%, the growth, % of control at 10 µM (SNB-19) was 101% and the growth, % of control at 10 µM (MDA-MB-435) was 23.3%. It also gave a growth, % of control at 10 µM (OVCAR-8) of 45.1% and a growth, % of control at 10 µM (LOX IMVI) of 88.3%.
